Laboratory results as given in ChEMBL document CHEMBL1123512, “Synthesis and biological activity of analogues of beta-chlornaltrexamine and beta-funaltrexamine at opioid receptors” (J Med Chem, 1986).

Key:
[1] = biological target: T1, Opioid receptors; mu/kappa/delta (Homo sapiens, UniProt P41145+P41143+P35372); assay: Percent inhibition against opioid receptor in electrically stimulated longitudinal muscle of guinea pig ileum at 100 nM; type: tissue-based; details: Cavia porcellus, target entry is the homologue from another species
T1 sequence (P35372 whole entry, looked up): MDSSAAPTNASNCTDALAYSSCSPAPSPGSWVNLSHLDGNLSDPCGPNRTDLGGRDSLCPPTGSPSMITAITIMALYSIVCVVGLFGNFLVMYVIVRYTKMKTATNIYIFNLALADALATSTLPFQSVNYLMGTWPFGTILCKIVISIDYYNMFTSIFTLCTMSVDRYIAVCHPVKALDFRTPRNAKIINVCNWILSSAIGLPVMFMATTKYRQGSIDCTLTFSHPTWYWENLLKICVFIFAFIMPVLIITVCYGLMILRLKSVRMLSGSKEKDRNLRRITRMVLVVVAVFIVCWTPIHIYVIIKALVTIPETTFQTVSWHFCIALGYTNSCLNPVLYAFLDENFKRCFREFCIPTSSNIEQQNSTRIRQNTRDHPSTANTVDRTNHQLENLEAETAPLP
T1 sequence (P41143 whole entry, looked up): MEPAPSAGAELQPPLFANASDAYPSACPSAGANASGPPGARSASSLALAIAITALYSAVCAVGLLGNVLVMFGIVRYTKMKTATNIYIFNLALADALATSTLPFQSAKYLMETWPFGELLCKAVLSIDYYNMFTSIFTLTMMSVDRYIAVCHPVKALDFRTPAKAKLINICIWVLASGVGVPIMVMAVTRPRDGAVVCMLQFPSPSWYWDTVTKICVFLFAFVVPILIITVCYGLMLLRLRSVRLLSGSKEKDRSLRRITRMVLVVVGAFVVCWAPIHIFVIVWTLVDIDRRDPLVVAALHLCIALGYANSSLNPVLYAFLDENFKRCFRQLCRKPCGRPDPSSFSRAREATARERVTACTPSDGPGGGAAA
T1 sequence (P41145 whole entry, looked up): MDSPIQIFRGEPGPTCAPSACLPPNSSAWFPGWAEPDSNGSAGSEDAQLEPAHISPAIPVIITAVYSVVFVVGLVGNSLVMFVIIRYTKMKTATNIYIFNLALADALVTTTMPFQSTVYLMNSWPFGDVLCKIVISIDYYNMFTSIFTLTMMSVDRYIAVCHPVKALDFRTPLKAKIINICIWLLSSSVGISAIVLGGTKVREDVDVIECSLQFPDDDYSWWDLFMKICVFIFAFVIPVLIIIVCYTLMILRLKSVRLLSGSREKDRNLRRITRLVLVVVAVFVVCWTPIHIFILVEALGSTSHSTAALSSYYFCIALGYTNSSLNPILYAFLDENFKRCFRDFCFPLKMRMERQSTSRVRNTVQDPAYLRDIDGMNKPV

[2] = biological target: T1, Opioid receptors; mu/kappa/delta; assay: (§1) Compound was tested for agonist activity against opioid receptor in electrically stimulated longitudinal muscle of guinea pig ileum; type: functional, tissue-based; details: Cavia porcellus, target entry is the homologue from another species
[3] = biological target: T2, Opioid receptor (Mus musculus) (UniProt P42866+P32300+P33534); assay: Compound was tested for agonist activity against opioid receptor in mouse vas deferens; type: functional, tissue-based
T2 sequence (P32300 whole entry, looked up): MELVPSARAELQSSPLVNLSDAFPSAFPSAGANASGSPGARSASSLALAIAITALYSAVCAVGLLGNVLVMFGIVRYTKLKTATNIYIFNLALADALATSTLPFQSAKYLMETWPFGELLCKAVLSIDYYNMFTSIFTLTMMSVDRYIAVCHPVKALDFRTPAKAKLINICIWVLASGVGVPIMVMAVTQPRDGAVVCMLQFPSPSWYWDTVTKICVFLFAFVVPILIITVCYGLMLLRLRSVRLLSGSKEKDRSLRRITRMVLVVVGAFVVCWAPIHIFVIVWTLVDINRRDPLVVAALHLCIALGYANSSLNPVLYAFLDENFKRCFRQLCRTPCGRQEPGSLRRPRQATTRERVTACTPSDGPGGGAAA
T2 sequence (P33534 whole entry, looked up): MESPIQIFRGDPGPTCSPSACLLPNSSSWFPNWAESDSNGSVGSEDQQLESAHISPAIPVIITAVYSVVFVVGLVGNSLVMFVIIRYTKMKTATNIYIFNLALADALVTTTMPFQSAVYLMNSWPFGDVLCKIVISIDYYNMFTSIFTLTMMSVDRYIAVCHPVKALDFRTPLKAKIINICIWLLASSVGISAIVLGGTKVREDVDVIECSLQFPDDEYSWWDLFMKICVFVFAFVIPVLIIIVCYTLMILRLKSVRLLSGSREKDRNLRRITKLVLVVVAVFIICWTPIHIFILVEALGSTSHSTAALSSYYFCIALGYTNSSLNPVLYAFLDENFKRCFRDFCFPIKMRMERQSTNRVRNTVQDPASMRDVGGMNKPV
T2 sequence (P42866 whole entry, looked up): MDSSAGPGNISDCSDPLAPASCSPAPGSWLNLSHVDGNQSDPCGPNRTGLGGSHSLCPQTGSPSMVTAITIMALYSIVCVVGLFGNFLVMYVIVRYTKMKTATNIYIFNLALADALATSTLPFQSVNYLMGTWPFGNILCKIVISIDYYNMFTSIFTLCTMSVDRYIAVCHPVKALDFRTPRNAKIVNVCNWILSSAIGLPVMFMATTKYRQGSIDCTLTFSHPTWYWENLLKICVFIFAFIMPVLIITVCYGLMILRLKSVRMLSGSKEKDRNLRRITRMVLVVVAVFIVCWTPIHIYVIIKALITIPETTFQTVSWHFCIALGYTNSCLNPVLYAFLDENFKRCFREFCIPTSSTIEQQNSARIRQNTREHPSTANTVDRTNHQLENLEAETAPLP

[4] = biological target: T2, Opioid receptor (Mus musculus); assay: Percent inhibition against opioid receptor in mouse vas deferens at 1 uM; type: tissue-based
[5] = biological target: T1, Opioid receptors; mu/kappa/delta; assay: Irreversible antagonistic activity against opioid receptor in electrically stimulated longitudinal muscle of guinea pig ileum expressed as IC50 of EK by IC50 of control; type: functional, tissue-based
Summary of the method: (§2)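 Guinea pig ileum longitudinal muscle was exposed to ligand at 200 nM for 30 min, then washed thoroughly (30 times), and challenged with morphine or ethylketazocine (EK). The value is the agonist IC50 in the treated preparation divided by the control IC50 in the same preparation.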

[6] = biological target: T1, Opioid receptors; mu/kappa/delta; assay: Irreversible antagonistic activity against opioid receptor in electrically stimulated longitudinal muscle of guinea pig ileum expressed as IC50 of morphine by IC50 of control; type: functional, tissue-based; summary of the method: as §2
[7] = biological target: T1, Opioid receptors; mu/kappa/delta; assay: (§3) Compound was tested for irreversible antagonistic activity against opioid receptor in mouse vas deferens; type: functional, tissue-based
[8] = biological target: T1, Opioid receptors; mu/kappa/delta; assay: as §3; type: functional, tissue-based; remark: listed apart in the source
[9] = Reversible antagonistic activity against opioid receptor in electrically stimulated longitudinal muscle of guinea pig ileum expressed as IC50 of EK by IC50 of control; type: functional
Summary of the method: (§4)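 In guinea pig ileum longitudinal muscle, morphine or ethylketazocine (EK) was tested in the presence of ligand at 10 nM, without washing. The value is the agonist IC50 in the treated preparation divided by the control IC50 in the same preparation.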

[10] = Reversible antagonistic activity against opioid receptor in electrically stimulated longitudinal muscle of guinea pig ileum expressed as IC50 of morphine by IC50 of control; type: functional; summary of the method: as §4
[11] = biological target: T2, Opioid receptor (Mus musculus); assay: Compound was tested for irreversible antagonistic activity against opioid receptor in mouse vas deferens at 3 uM; type: functional, tissue-based
[12] = biological target: T1, Opioid receptors; mu/kappa/delta; assay: as §1; type: functional, tissue-based, Cavia porcellus; details: target entry is the homologue from another species
[13] = biological target: T1, Opioid receptors; mu/kappa/delta; assay: Compound was tested for irreversible antagonistic activity against opioid receptor in mouse vas deferens expressed as IC50 of DADLE by IC50 of control; type: functional, tissue-based
[14] = biological target: T1, Opioid receptors; mu/kappa/delta; assay: Percent inhibition against opioid receptor in electrically stimulated longitudinal muscle of guinea pig ileum at 1 uM; type: tissue-based; details: Cavia porcellus, target entry is the homologue from another species
[15] = biological target: T2, Opioid receptor (Mus musculus); assay: Percent inhibition against opioid receptor in mouse vas deferens at 3 uM; type: tissue-based
[16] = biological target: T1, Opioid receptors; mu/kappa/delta; assay: Compound was tested for irreversible antagonistic activity against opioid receptor in mouse vas deferens expressed as IC50 of morphine by IC50 of control; type: functional, tissue-based

Structure (SMILES) | inhibition [1] [%] | IC20 [2] [nM] | IC30 [3] [nM] | inhibition [4] [%] | Ratio [5] | Ratio [6] | Ratio [7] | Ratio [8] | Ratio [9] | Ratio [10] | inhibition [11] [%] | IC50 [12] [nM] | Ratio [13] | inhibition [14] [%] | IC30 [2] [nM] | inhibition [15] [%] | Ratio [16]
CCOC(=O)/C=C/C(=O)NCC(=O)NCC(=O)N[C@@H]1CC[C@@]2(O)C3Cc4ccc(O)c5c4C2(CCN3CC2CC2)[C@H]1O5 (stereo partly specified) | 45 | 10 | 10 | 59 | 1.3 | 3.9 | 4.3 | 1.2 | 4.8 | 16.8 |  |  |  |  |  |  | 
O=C(CN(CCCl)CCCl)N[C@@H]1CC[C@@]2(O)C3Cc4ccc(O)c5c4C2(CCN3CC2CC2)[C@H]1O5 (stereo partly specified) |  |  | 20 | 55 | 12.3 | 27.4 |  |  |  |  | 54 | 3.8 | 4 |  |  |  | 
CCOC(=O)/C=C/C(=O)NCC(=O)N[C@@H]1CC[C@@]2(O)C3Cc4ccc(O)c5c4C2(CCN3CC2CC2)[C@H]1O5 (stereo partly specified) |  |  | 7 |  | 2 | 0.6 |  |  | 2.5 | 2.5 |  |  | 0.8 | 42 | 10 | 56 | 1.8
CCOC(=O)/C=C/C(=O)NCC(=O)NCC(=O)NCC(=O)N[C@@H]1CC[C@@]2(O)C3Cc4ccc(O)c5c4C2(CCN3CC2CC2)[C@H]1O5 (stereo partly specified) | 45 | 10 | 20 | 61 | 0.8 | 1.3 | 1.2 |  | 3.3 | 12.3 |  |  |  |  |  |  | 
